In series [1] the test system is Huh7.5 cells. Nature of the series: Cell viability MTT assay. Format: cell-based. The following applies: up to 5 mM. The procedure, abridged: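 Huh7.5 cells are seeded at 2 × 10^4 per well in DMEM with 10% serum and incubated overnight at 37 °C. After 12 h, cells are treated with a range of test compound concentrations, and viability is read by MTT. Untreated cells serve as control. Data are mean ± SD of three independent experiments; CC50 is taken from the dose response.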
On the technique in general: Tetrazolium assays rely on reduction of a dye to a coloured formazan, in cell work by metabolically active cells.

Series [2] deals with BALB/c mice. Description: Acute oral toxicity in mice. The following applies: for maximum acute tolerance dose: BALB/c mice. The series is classed as in vivo.
Series [3] has as its target HCV NS3/4A protease (Hepatitis C virus, UniProt P26662). Nature of the series: HCV NS3/4A protease fluorimetric activity assay. Format: biochemical. The procedure, abridged: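 Purified single-chain NS3/4A (scNS3/4A, 0.1 μM) is pre-incubated with test compound, then purified EGFP-NS5A/B-CBD fusion substrate (0.5 μM) is added for 1 h at 37 °C. Cellulose slurry stops the reaction; after centrifugation, supernatant fluorescence is read at 484/538 nm. Compounds are screened at 50 μM, with dose response over 10–100 μM. Activity is relative to a no-compound reaction (100%); telaprevir is the positive control.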

In series [4] the target is trypsin (Sus scrofa, UniProt P00761). Description: Cellular serine protease. The series is classed as biochemical. The following applies: up to 250 μM. The procedure, abridged:
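Trypsin is pre-incubated with increasing test compound concentrations, then FITC-labelled casein substrate is added for 1 h at 37 °C. The reaction is stopped with trichloroacetic acid (6.1 N) and centrifuged. Supernatant fluorescence is read at excitation 485 nm and emission 538 nm. Activity is expressed relative to a no-compound reaction (100%); G. max trypsin inhibitor is the positive control.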

Series [5] is described as follows: Oral bioavailability in mice, plasma RP-HPLC. The series is classed as in vivo, BALB/c mice.
The subject of series [6] is BALB/c mice. Description: Sub-acute. The series is classed as in vivo. The procedure, abridged:
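Sub-acute oral toxicity per OECD 407 in BALB/c mice. Test compounds are given orally daily for 28 consecutive days at 1000 or 500 mg/kg b. wt/day, in water or PEG-400. Vehicle controls receive water or PEG-400 at 200 μL/day/mouse. Body weight, food and water intake, behaviour and toxicity signs are recorded. Liver sections (5 μm) are H&E-stained for light microscopy.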

Series [7] deals with Huh7 cells harboring HCV monocistronic replicon genotype 2a (Rep2a). Description: HCV replication assay in Rep2a cell line. Format: cell-based, HCV genotype 2a. As to conditions: at 250 μM, compared with Telaprevir.
A short description of series [8]: Aqueous solubility. The series is classed as physicochemical. The following applies: water.
[9] abbreviates: BALB/c, mouse, plasma, po, 500 mg/kg.

Values after ≈ are worked out from the molar mass of the structure shown. “Also recorded” adds a separate entry of the source.

These results are taken from PMC7254805 (ACS Omega, 2020).

In general, IC50 refers to the concentration needed to halve the response being measured. In general, IC90 refers to the concentration at which the effect reaches the 90% level. As a reminder, the Cmax is the peak of the concentration-time curve. In general, Tmax refers to the time from dosing to the highest level. One may read the half-life as the time needed for the level to fall by half in the phase considered. As usually defined, the solubility is the dissolved amount per volume that the medium holds. Lower therefore signals little dissolved substance.

Chain of HCV NS3/4A protease (P26662 1027-1208, other chains not shown): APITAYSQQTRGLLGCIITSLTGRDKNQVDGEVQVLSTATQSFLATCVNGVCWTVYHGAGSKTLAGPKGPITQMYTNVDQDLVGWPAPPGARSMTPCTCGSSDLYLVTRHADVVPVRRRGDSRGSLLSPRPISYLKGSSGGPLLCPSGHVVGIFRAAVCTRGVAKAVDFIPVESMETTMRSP
Chain of trypsin (P00761 9-231): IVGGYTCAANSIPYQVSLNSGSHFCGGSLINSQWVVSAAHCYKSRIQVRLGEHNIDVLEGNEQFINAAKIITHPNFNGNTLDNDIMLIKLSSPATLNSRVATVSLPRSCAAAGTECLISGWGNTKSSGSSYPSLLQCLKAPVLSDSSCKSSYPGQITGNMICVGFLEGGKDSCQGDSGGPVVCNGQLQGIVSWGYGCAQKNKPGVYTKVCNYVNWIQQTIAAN

`COc1ccc(CC(CC(=O)O)C(=O)O)cc1OC` (centres unmarked) [D8, 2-(3,4-Dimethoxybenzyl)succinic Acid]: in series [1], the cellular toxicity entry is recorded as “did not induce any toxicity; also recorded: no perceptible cellular toxicity”. Also, the liver histology entry in series [2] (maximum acute tolerance dose 4000 mg/kg b. wt p.o, vs water control) is listed as “normal histoarchitecture”. For the same compound, in series [2] (oral, 5000 mg/kg b. wt), the death of mice turned out to be 40%. Further, the death of mice in series [2] (oral, 5250 mg/kg b. wt) was 100%. For the same compound, the “maximum acute tolerance dose” value in series [2] (oral) amounted to 4000 mg/kg b. wt. In addition, the “tolerance dose relative to phyllanthin” value in series [2] (oral, D8 4000 vs phyllanthin 1500 mg/kg) is approximately 2.5 times. In series [3], this compound returned an IC50 of less than 10 µM and an IC90 of 50 µM. Also, the “inhibition of trypsin activity” value in series [4] is recorded as “did not show an inhibition; also recorded: does not occur even at 250 μM”. Also, the “plasma concentration after 2 h” value in series [5] (500 mg/kg p.o) is 595 μg mL^–1. Further, in series [5] (setting [9]), the Cmax was approximately 595 µg/mL, the Tmax was determined as 1 h and the half-life was 2 h. Besides, in series [6] (1000 mg/kg b. wt/day oral, 28 consecutive days), the “changes in general behavior and body weights” value is “did not exhibit any undesirable changes”. Besides, in series [6] (1000 mg/kg b. wt/day oral, 28 days), the liver histology result is “normal histology”. The “reduction in HCV negative strand synthesis” value in series [7] is listed as “matching that of the inhibition by Telapravir”.
In turn, `COC[C@@H](Cc1ccc(OC)c(OC)c1)[C@@H](COC)Cc1ccc(OC)c(OC)c1` [phyllanthin, reference compound] displayed a death of mice in series [2] (oral, 2000 mg/kg b. wt) of 100%. Also, in series [2] (oral), the “maximum acute tolerance dose” value was found to be 1500 mg/kg b. wt. This compound returned an IC50 in series [3] of approximately 50 µM. The “bioavailability (plasma, up to 24 h)” value in series [5] (500 mg/kg b. wt p.o) is on record as “could not observe any bioavailability”. Besides, in series [5] (1500 mg/kg b. wt p.o), the “absorbed concentration in plasma” value is “very low concentration”. In series [6] (500 mg/kg b. wt/day oral in PEG-400, 28 consecutive days), the “changes in general behavior and body weights” value is “did not exhibit any undesirable changes”. In series [8], this compound came in with a solubility of 250 µg/mL (≈ 597 µM).
